# From PubChem
# Rows were chosen to be rich in hits. Some 7.2% of all compounds tested hit in one or more screens of this group.
# E coli WT exp: growth inhibitors of E. coli BW25113 wild type; 0.15% of 98,000 active; growth inhibition, % at 100 µM; OD600 absorbance;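 active means growth inhibition above about 50% at one test dose, limit read from the data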;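 further: growth measured after 20 h incubation at 37 °C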
# PostGolgi yeast: growth inhibition of a yeast mutant, post-Golgi transport screen | inhibition, % at 10 µM | post-Golgi transport phenotypic cell assay | 0.9% of 98,000 active;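 further: yeast cells grown in 1536-well plates; yeast grown about 18 h at 30C before absorbance read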
# PostGolgi ctrl: yeast control strain growth, post-Golgi counter-screen; 5% of 98,000 active; inhibition, % at 10 µM; efflux-deficient yeast background strain, growth absorbance A615, 16 h
# tolC growth inh: E. coli tolC mutant growth inhibition. E. coli BW25113 tolC mutant growth, OD615. growth inhibition, % at 10 µM (by protocol). 2.2% of 65,000 active. AID 573;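 active means growth inhibition at or above a cutoff equal to the mean over every tested compound plus 3 SD, cut at about 60% in these data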;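 further: growth measured after 20 h incubation at 37 °C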
#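 Material: E. coli BW25113 ΔtolC::kan, tolC deletion mutant strain. Measure: percent growth inhibition. Schedule: 37 °C, 20 h exposure. Doses: single-point testing at 10 µM. Signal: A615 absorbance measurement. Buffer or medium: kanamycin-containing LB broth (50 µg/mL).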
# PLAP act: activates human placental alkaline phosphatase; P05187; purified PLAP enzyme, luminescent substrate read-out; hits give high values; activation fold at 20 µM; 1.2% of 96,000 active; AID 696; in the data active means activation fold above about 2
# Target sequence (P05187 whole entry, looked up): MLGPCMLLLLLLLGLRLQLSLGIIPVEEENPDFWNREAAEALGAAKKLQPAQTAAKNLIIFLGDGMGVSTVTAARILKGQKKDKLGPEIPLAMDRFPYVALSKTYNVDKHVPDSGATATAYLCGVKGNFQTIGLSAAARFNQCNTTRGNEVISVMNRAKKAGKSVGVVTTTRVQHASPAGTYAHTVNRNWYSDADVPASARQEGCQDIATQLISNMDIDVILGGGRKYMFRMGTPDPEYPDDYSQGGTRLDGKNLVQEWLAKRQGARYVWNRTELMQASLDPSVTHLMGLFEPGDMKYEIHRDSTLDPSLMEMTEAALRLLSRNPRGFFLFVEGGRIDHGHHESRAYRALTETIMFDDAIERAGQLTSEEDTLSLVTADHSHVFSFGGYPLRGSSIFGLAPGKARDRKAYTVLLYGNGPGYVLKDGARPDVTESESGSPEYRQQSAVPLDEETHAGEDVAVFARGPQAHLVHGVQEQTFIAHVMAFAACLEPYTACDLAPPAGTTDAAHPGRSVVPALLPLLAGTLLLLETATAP
# An asterisk follows results filed as active; . = not tested or not shown. Unless noted, no stated cut-off is given here; in the data, active means inhibition above about 30%; inactive means the rest.
SMILES,E coli WT exp,PostGolgi yeast,PostGolgi ctrl,tolC growth inh,PLAP act
Cc1ccc(Nc2nc(N)nc(CN3CCN(C(=O)c4ccco4)CC3)n2)cc1Cl,0,4,6,18,1.7
CCOc1ccccc1C(=O)Nc1cccc(-c2nnc(-c3ccccc3)o2)c1,-19,10,31*,.,1.1
Cc1ccc(S(=O)(=O)N(Cc2ccc(F)cc2)Cc2ccco2)cc1,0,2,15,66*,1
O=C(COc1ccc(S(=O)(=O)NC2CCCCC2)cc1Cl)N1CCN(c2ccccc2)CC1,-7,5,19,.,1.5
COCCn1c(SCc2ccc(C(=O)OC)o2)nc2cc(Cl)ccc2c1=O,-27,-12,25,40,1.6
O=S(=O)(NC1CCCC1)c1ccc(S(=O)(=O)N(Cc2cccs2)CC2CCCO2)cc1 (stereo not drawn),-11,12,15,64*,1.1
Brc1ccc(OCc2nc(-c3ccccn3)n[nH]2)cc1,6,0,5,.,2.2*
CCOC(=O)c1nnc(-c2ccccc2)nc1NC,2,19,0,.,1
O=S(=O)(c1ccccc1)N(CC(O)Cn1c2ccccc2c2ccccc21)c1ccccc1 (stereo not drawn),-6,19,22,.,1.2
CCn1c(=O)c2c(nc3n2CCCN3CCc2ccccc2)n(C)c1=O,-1,3,12,-4,1.2
O=C(CN1C(=O)NC2NC(=O)NC21)NC1CCCCC1 (stereo not drawn),.,.,.,-25,.
Cc1cccc(C)c1NC(=O)C(c1ccc(Cl)cc1Cl)N1CCCCC1 (stereo not drawn),-5,1,16,.,1.2
Oc1ccc(Br)cc1-c1nc2cnccn2c1NC1CCCC1,-7,6,63*,97*,1
COc1ccccc1N1CCN(C(=O)c2oc3cc(C)c(C)cc3c2C)CC1,-2,-4,42*,72*,0.8
CC(C)c1ccc(OCc2nc(-c3ccccn3)no2)c(Br)c1,1,2,38*,96*,0.9
O=C(CSc1ccc2ccccc2n1)c1ccc2c(c1)OCO2,-26,9,32*,.,0.8
Cn1cccc1/C=N/n1c(-c2ccc(Cl)cc2Cl)n[nH]c1=S,5,4,43*,.,1.2
COc1ccc(C2c3c(ncn(CCN4CCOCC4)c3=N)Oc3ccc4ccccc4c32)cc1OC (stereo not drawn),13,0,-3,.,1.3
CCCCn1c(=O)c(-c2ccccc2)c(O)c2ccccc21,-3,19,32*,29,0.8
CCOc1ccc2nc(NCCCNS(=O)(=O)c3ccccc3)c(C#N)cc2c1,-3,5,24,0,1.1
NS(=O)(=O)c1ccc(N2N=C(c3ccc(Br)cc3)CC2c2ccc(F)cc2)cc1 (stereo not drawn),-9,16,86*,.,1.4
COC(=O)C1=C(C)NC(=O)/C1=C\c1cc(C)n(-c2c(C)cccc2C)c1C,-13,-1,-2,.,1.3
Nc1[nH]nc2nc(N3CCCC3)nc(-c3ccccc3)c12,-4,11,8,-2,2*
O=C(Nc1ccc2oc(-c3ccc(Cl)c(Cl)c3)nc2c1)c1ncn[nH]1,-2,3,-3,.,2.6*
COc1ccc(-c2c3c(=O)n(C)c(=O)n(C)c3cn2-c2ccccc2)cc1,-8,4,25,96*,1.1
SMILES,E coli WT exp,PostGolgi yeast,PostGolgi ctrl,tolC growth inh,PLAP act
O=C(CCn1c(=S)[nH]c2cc3c(cc2c1=O)OCO3)NCCN1CCCC1,.,.,.,-12,.
CCC(NS(=O)(=O)c1ccc(C)cc1)C(=O)Nc1ccc(NC(C)=O)cc1 (stereo not drawn),1,-7,16,-11,1
Cc1nc(Nc2ccc(F)cc2)[nH]c(=O)c1CCC(C)C,-3,3,32*,31,.
Cc1ccc(C(=O)N/C(=C\c2cccs2)C(=O)NCCCn2ccnc2)cc1C,-7,-7,2,.,1.1
CCOc1ccc(NC(=O)N(C2CCCCC2)C(C)c2cccnc2)cc1 (stereo not drawn),2,63*,28,.,1.7
CCN(CCCNc1ncnc2nc[nH]c12)c1cccc(C)c1,4,-10,4,6,2.1*
NCCc1nnc(SCc2c(F)cccc2Cl)o1,17,-3,-1,-5,0.9
Cc1ccc(-c2nnn(CC(=O)N(Cc3cccs3)C(C(=O)NC(C)(C)C)c3ccc(C)o3)n2)o1 (stereo not drawn),-10,-5,10,-28,1.1
COc1cccc(-c2cc(C(=O)NCCc3ccccc3)no2)c1,-6,1,3,-7,0.9
CCCCOc1ccc(N2C(=O)CC(NCCc3ccc(S(N)(=O)=O)cc3)C2=O)cc1 (stereo not drawn),-1,5,6,.,2.1*
CN(CC(=O)Nc1ccccc1Br)Cc1nc2ccccc2c(=O)[nH]1,-2,8,22,.,2.4*
C=CCNC(=O)C1CC(=O)N(c2ccc(OCC(=O)Nc3ccccc3)cc2)C1 (stereo not drawn),-4,-6,8,-5,0.8
CCCNC(=O)Cc1ncn[nH]1,2,1,2,-27,0.9
Cc1csc2ncc(C(=O)NCc3ccccn3)c(=O)n12,1,5,7,-10,.
Cc1ccc2nc(N/N=C\c3ccc([N+](=O)[O-])o3)nc(-c3ccccc3)c2c1,-25,108*,99*,.,0.7
COC(=O)c1cccc(C(=O)Nc2ccc(F)cc2)n1,6,-14,32*,.,0.9
O=C(CSc1nnc(-c2ccco2)n1Cc1ccco1)NCc1cccs1,1,2,11,-3,0.9
CCn1cc(C(=O)NCc2ccc3c(c2)OCO3)c(=O)c2cc(F)c(N3CCN(C)CC3)cc21,100*,9,7,100*,1.6
CSCc1nnc(NC(=O)c2ccc(S(=O)(=O)N(CC(C)C)CC(C)C)cc2)o1,3,-5,23,99*,1.6
COc1cc2c(cc1OC)C1(NCC2)C(=O)Nc2ccccc21 (stereo not drawn),7,0,48*,-9,0.8
C=CCn1c(Cc2cccs2)nnc1SC/C=C/c1ccccc1,-5,-8,27,.,1.1
CCn1c(SCC(=O)Nc2cc(C)on2)nnc1-c1ccc(S(=O)(=O)N2CCN(C)CC2)cc1,-10,8,-2,.,2*
c1ccc(CSc2nnc(-c3ccco3)n2Cc2ccco2)cc1,5,21,23,13,1.4
COc1cccc(-c2csc(N3CCN(C(=O)C4CCCCC4)CC3)n2)c1,-28,-3,38*,69*,1.5
CCC(C)(C)NC(=O)C(c1cccc(OC)c1)N(C(=O)c1ccn[nH]1)c1cccc(OC)c1 (stereo not drawn),10,-1,2,-27,2.9*
Cc1noc(NS(=O)(=O)c2ccc(NC(=O)CCC3CCCCC3)cc2)c1C,0,-4,2,35,0.9
CC(C)n1c(SCC(=O)N2c3ccccc3Sc3ccccc32)nc2c1c(=O)n(C)c(=O)n2C,-9,21,39*,19,1.4
CSc1nnc(-c2ccccc2N=Cc2c(C)[nH]n(-c3ccc4ccccc4c3)c2=O)c(=O)[nH]1,-7,-13,8,.,1.1
CCN1CCN(c2cc(C(C)(C)C)nc3c(-c4ccccc4)c(C)nn23)CC1,10,21,76*,.,1.6
CC1CCCN(c2nc3c(c(=O)[nH]c(=O)n3C)n2CCSc2ncccn2)C1 (stereo not drawn),.,.,.,1,.
